From PubChem
D1 mod: allosteric modulators of human D1 dopamine receptor | HEK293 D1, CRE-luciferase, dopamine EC30 potentiation; actives deviate in either direction | B-score at 10 µM | 5.9% of 58,000 active;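 active = luminescence count or its row- and column-corrected plate score outside the 99.7% band of the plate's sample wells, on either side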
PostGolgi ctrl: yeast control strain growth, post-Golgi counter-screen | efflux-deficient yeast background strain, growth absorbance A615, 16 h | inhibition, % at 10 µM | 5% of 98,000 active
hDAT+cocaine: modulates human dopamine transporter uptake under cocaine | LLC-PK1 hDAT cells, [14C]-dopamine uptake with cocaine IC80; actives deviate in either direction | Q01959 | B-score at 10 µM | 1.3% of 110,000 active;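 active = Z score or B-score, a plate-position-corrected score, falls beyond the plate's 99.7% confidence bounds, in either direction; inactive = both scores lie inside the 99.7% bounds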;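 also: scored against the spread of the other compound wells on the same plate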
Target sequence (Q01959 whole entry, looked up): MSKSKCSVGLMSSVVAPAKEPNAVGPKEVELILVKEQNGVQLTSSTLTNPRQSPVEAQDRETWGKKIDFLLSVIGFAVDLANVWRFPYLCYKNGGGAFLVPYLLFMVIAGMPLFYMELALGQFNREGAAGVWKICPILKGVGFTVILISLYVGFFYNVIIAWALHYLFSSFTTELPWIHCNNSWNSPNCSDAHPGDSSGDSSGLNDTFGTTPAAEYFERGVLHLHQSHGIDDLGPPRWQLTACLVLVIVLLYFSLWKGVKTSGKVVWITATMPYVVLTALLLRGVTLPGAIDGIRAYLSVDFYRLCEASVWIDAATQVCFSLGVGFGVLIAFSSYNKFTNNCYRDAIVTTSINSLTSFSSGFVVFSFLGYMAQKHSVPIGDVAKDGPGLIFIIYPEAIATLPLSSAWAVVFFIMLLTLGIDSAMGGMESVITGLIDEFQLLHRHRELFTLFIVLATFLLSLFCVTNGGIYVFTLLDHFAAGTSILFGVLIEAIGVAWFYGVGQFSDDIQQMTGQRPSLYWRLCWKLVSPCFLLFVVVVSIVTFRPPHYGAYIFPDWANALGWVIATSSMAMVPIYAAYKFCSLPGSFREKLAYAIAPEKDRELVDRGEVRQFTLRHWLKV
Ecoli WT expand: growth inhibitors of E. coli BW25113 wild type. 0.15% of 98,000 active. OD600 absorbance. growth inhibition, % at 100 µM. AID 710;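 active = growth inhibition above about 50% at one test dose, limit read from the data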;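 also: growth measured after 20 h incubation at 37 °C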
Ecoli tolC: blocks growth of E. coli BW25113 tolC mutant; OD615; growth inhibition, % at 10 µM (by protocol); 2.2% of 65,000 active; AID 573;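 active = growth inhibition at or above a cutoff equal to the mean over every tested compound plus 3 SD, cut at about 60% in these data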;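 also: growth measured after 20 h incubation at 37 °C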
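Material: E. coli BW25113 ΔtolC::kan, tolC deletion mutant strain. Measure: percent growth inhibition. Schedule: 37 °C, 20 h exposure. Doses: single-point testing at 10 µM. Signal: A615 absorbance measurement. Buffer or medium: kanamycin-containing LB broth (50 µg/mL).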
PostGolgi yeast: growth inhibition of a yeast mutant, post-Golgi transport screen; post-Golgi transport phenotypic cell assay; inhibition, % at 10 µM; 0.9% of 98,000 active; AID 739;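 also: yeast cells grown in 1536-well plates; yeast grown about 18 h at 30C before absorbance read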
Numbers without * were called inactive; · = no result given. Hits are enriched below; roughly 9.3% of the tested compounds scored in any of these assays. Rule as the data show it, unless noted: active = inhibition above about 30%; inactive = the rest.

SMILES | D1 mod | PostGolgi ctrl | hDAT+cocaine | Ecoli WT expand | Ecoli tolC | PostGolgi yeast
Cc1ccc(N(CC(O)CN2CCOCC2)S(=O)(=O)c2ccc3ccccc3c2)cc1 (stereo not drawn) | -0.23 | 19 | -0.83 | 5 | 13 | -2
CCCc1nc2ccccc2c(=O)n1/N=C/c1ccc(O)cc1O | 2.3 | 19 | -8.8* | -4 | -7 | 7
Cc1ccc(S(=O)(=O)NCCN=C(CN2CCCC2)NS(=O)(=O)c2ccc(C)cc2)cc1 | -0.42 | 32* | 2.3 | -4 | 25 | -2
O=C(Nc1cccc(NC(=O)c2ccc(-c3ccc(Br)cc3)o2)c1)c1ccccc1 | · | 5 | -1.2 | -4 | · | -3
COc1cc(SC#N)ccc1N=Cc1c(C)[nH]n(-c2ccc(Cl)cc2)c1=O | · | 32* | -0.71 | -7 | · | 10
CNC(=O)c1ccc(-n2nc(C)cc2-c2ccccc2)cc1 | · | 7 | · | 6 | · | -3
O=C1NC(Nc2nccs2)(C(F)(F)F)C(=O)N1CCc1ccccc1 (stereo not drawn) | 0.11 | 1 | 0.43 | 4 | 24 | 11
Cc1cc(C)n(CC(O)Cn2c3ccccc3c3ccccc32)n1 (stereo not drawn) | · | 19 | -0.016 | 4 | · | -2
O=C(CCSc1ccccc1)NCCN1CCOCC1 | -0.087 | 39* | -1.1 | 9 | -13 | -4
Nc1ccc(C2CCCc3nonc32)c2nonc12 (stereo not drawn) | -2.8* | 6 | -0.066 | 0 | -3 | -2
O=C(Nc1ccc2c(c1)OCO2)c1ccc2c(c1)S(=O)(=O)c1ccccc1C2=O | · | · | -0.81 | · | · | ·
CC(OC(=O)c1snc(C(=O)NC2CCCCC2)c1N)C(=O)NC1CCCCC1 (stereo not drawn) | · | · | 1 | · | · | ·
CC([NH2+][O-])C(C)(C)NO (stereo not drawn) | · | 1 | -0.82 | 4 | · | 1
CCOc1ccccc1C(=O)N1CCN(C(c2ccccc2)c2ccccc2)CC1 | · | 28 | -0.49 | 10 | · | 7
CC(C(=O)Nc1ccc2c(c1)OCO2)N(c1ccc(Cl)cc1)S(C)(=O)=O (stereo not drawn) | 0.24 | 8 | 0.62 | -5 | 20 | 8
Cc1cc2c(nc1C)CCCN2C[C@@H](C)O/N=C1/[C@H]2CCn3c(=O)n(-c4ccccc4)c(=O)n3[C@H]2[C@H](O)[C@@H]2O[C@H]12 | · | · | 0.21 | · | · | ·
Clc1ccc(-c2noc(CN3CCN(c4ccccc4)CC3)n2)cc1 | -0.83 | -2 | 0.36 | -8 | 4 | -9
CCNC(=S)NNC(=O)c1cc(C2CC2)nc2ccccc12 | · | 2 | · | 4 | · | -14
CCn1cc(C(=O)NC2CCCCC2C)c(=O)c2ccc(C)nc21 (stereo not drawn) | 0.85 | 15 | 0.81 | 92* | 100* | 19
Clc1cc(Br)ccc1OCCOCCN1CCOCC1 | · | 14 | -0.79 | 6 | 8 | 53*
NC(=O)c1ccc(C(F)(F)F)n(Cc2c(Cl)cccc2Cl)c1=O | · | 34* | 1.5 | -9 | · | 7
Cc1cccc(NC(=O)c2cnc3sccn3c2=O)c1 | -2.1 | · | · | · | 0 | ·
O=C(c1c(O)c2ccccc2oc1=O)C1CCCCC1 | · | 5 | 1.1 | -5 | · | 5
Cc1ccc(-c2nc(CSCC(=O)NCCN3CCN(Cc4ccccc4)CC3)c(C)o2)cc1 | -1.3 | 38* | 0.96 | 10 | 12 | 2
NC12CC3CC(C1)CC(CO)(C3)O2 | -0.021 | -1 | 0.057 | -2 | -14 | 5
SMILES | D1 mod | PostGolgi ctrl | hDAT+cocaine | Ecoli WT expand | Ecoli tolC | PostGolgi yeast
COC(=O)c1ccc(NC(=O)CCN2CCN(Cc3ccccc3)CC2)cc1 | · | · | -0.64 | · | · | ·
Cc1cc(S(=O)(=O)N2CCCCCC2)c(Cl)cc1Cl | · | 12 | 0.41 | 3 | · | 4
O=C(CSc1nnc2c3ccccc3c3ccccc3c2n1)Nc1ccccc1 | · | 45* | · | -3 | · | -9
O=C(Nc1ccccc1C(=O)NCc1cccnc1)c1ccco1 | · | 1 | -0.52 | -3 | -19 | 1
Cc1cccc(N2CCN(C(=O)COc3cc(=O)n(C)c4ccccc34)CC2)c1C | -0.44 | 14 | 0.44 | 5 | 21 | 1
C=C(C)CN1C(=O)C(O)(CC(=O)c2ccc3c(c2)OCCO3)c2ccccc21 (stereo not drawn) | -0.041 | 41* | 0.67 | 3 | 16 | -10
CC(CCc1ccco1)NC(=O)CSc1cc(=O)n(C)c2ccccc12 (stereo not drawn) | 0.065 | 1 | 0.054 | 1 | 11 | 0
Cc1ccc2nc(N3CCN(C=O)CC3)nc(-c3ccccc3)c2c1 | · | · | 2.8* | · | · | ·
COc1cc2c(cc1NC(=O)CN1C(=O)NC3(CCc4ccccc43)C1=O)oc1ccccc12 (stereo not drawn) | · | 38* | 0.1 | -9 | 36 | 8
CCOc1ccc(N2CCCn3c2nc2c3c(=O)n(CCc3ccccc3)c(=O)n2C)cc1 | -0.039 | · | · | · | -3 | ·
COc1ccc(-n2nnnc2SCC(=O)Nc2ccc3c(c2)OCCO3)cc1OC | 2.1 | 7 | -0.96 | -4 | 4 | 4
Cc1ccc(CN2CCN(/N=C/c3cc(Br)ccc3O)CC2)cc1 | · | 22 | 0.53 | -7 | · | 74*
CCOC(=O)c1cnc(-n2nc(C)cc2C)nc1NC1CCCCC1 | 2.6 | 67* | 1.1 | 12 | 100* | 87*
O=c1[nH]c(NCCCO)nc2c1C1(CCCC1)Cc1ccccc1-2 | -0.6 | 19 | -0.098 | 20 | 65* | 1
Nc1c(C(=O)NC2CCCCC2)nsc1C(=O)OCC(=O)NC1CCCCC1 | -1.6 | 31* | -0.23 | -11 | 15 | -8
CCCNC(=O)c1c(CSc2ccc(Cl)cc2)noc1C(=O)NCc1ccccc1 | · | · | 0.19 | · | · | ·
CN(C)/C=C/C(=O)c1ccc(Cl)cc1 | · | 6 | -0.043 | 4 | · | 0
Clc1ccc2nc(CN3CCCc4ccccc43)cn2c1 | 1.3 | 20 | 1.5 | 11 | 61* | -5
COCCCNc1ccnc2c(Cl)cccc12 | -1.6 | -4 | -0.63 | 10 | -12 | 31*
Cc1cc2c(cc1C)CSC(c1ccc(O)cc1)SC2 | · | -3 | -0.1 | -4 | · | -8
CC1CCCCN1C(=O)c1ccc(C(=O)N2CCCCC2C)cc1 (stereo not drawn) | 0.049 | 11 | 0.17 | 3 | -2 | -1
COc1cc(OC)cc(C(=O)N[C@H](C(=O)NC23CC4CC(CC(C4)C2)C3)C(C)C)c1 | · | 28 | -0.86 | -13 | · | 47*
COCc1nnc(NC(=O)CSc2ccccc2)s1 | -0.17 | 12 | -2.6* | 5 | 2 | -6
CCOC(=O)C1CCCN(C(=O)COc2ccccc2O)C1 (stereo not drawn) | · | 6 | -0.77 | 7 | · | 2
CCSc1nnc(NC(=O)c2cc(C)nc3ccccc23)s1 | · | 39* | -0.46 | -3 | · | -7
Cn1nnc(NCc2cc(Br)ccc2OCc2cccs2)n1 | 0.29 | 7 | 9.8* | -2 | 5 | -2
COC(=O)NC(NC(=S)Nc1ccc([N+](=O)[O-])cc1)C(Cl)(Cl)Cl (stereo not drawn) | · | · | -2.8* | · | · | ·
CC(C)(C)n1nnnc1C(c1cccc(C#N)c1)N1CCC(Cc2ccccc2)CC1 (stereo not drawn) | -0.61 | 43* | -0.83 | -13 | 26 | -4
CCOc1ccc(Nc2nc(Cc3nnc(SCC(=O)NCc4ccco4)n3CC)cs2)cc1 | -1.8 | -8 | 2.8 | -4 | 3 | 10
